Shown are actives, neighbours in structure and some others; about 1.5% of the full set was active somewhere.
S100A4 inh HTS: inhibitors of S100A4-myosin IIA peptide binding, primary screen, biochemical, fluorescence polarization, TAMRA-MyoIIA peptide; Protein S100-A4 (Homo sapiens), P26447; inhibition, % at 10.7 µM; actives 0.14% (n = 360,000); AID 652163, 2013;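 active means mean inhibition of at least 70% across replicates, with every replicate also reaching that level; inconclusive means mean inhibition reaches 70% but some replicates fall short; inactive means mean inhibition below 70%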
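Material: S100A4 monomer protein | Medium: HEPES pH 7.2 with CaCl2, KCl, NaCl, DTT, Triton | Reagent: Labelled myosin peptide probe, 5 nM | Doses: One dose per compound | Times: 5 min incubation before reading | Benchmarks: Neutral control DMSO, positive control TFP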
dFosB act-1: activators of delta FosB homodimer, primary screen, biochemical, fluorescence polarization, TAMRA-CDK5 oligo, single point; purified delta FosB; percent of positive-control signal above neutral wells; activation, % at 25 µM; actives 0.99% (n = 340,000); AID 493131, 2011;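 active means mean activation above about 17%, with every replicate also reaching it, limit read from the data, passing the limit was not always enough; inconclusive means only one of the two conditions met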
RAD52 inh: RAD52 DNA annealing inhibitors, primary screen, biochemical, FRET, single point, set 2; DNA repair protein RAD52 homolog (Homo sapiens), P43351; actives 0.46% (n = 360,000); inhibition, % at 18.7 µM; AID 651710, 2012; recombinant RAD52 DNA annealing, FRET fluorescence;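 active means every replicate showing at least 50% inhibition; inconclusive means mean inhibition at least 50% but not in every replicate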
MLL AF4-AF9 inh: inhibitors of AF4 peptide binding to AF9, primary screen, biochemical, AlphaScreen, biotin-AF4 peptide, FLAG-AF9, single point. Protein AF-9 (Homo sapiens), P42568. inhibition, % at 10 µM. actives 0.47% (n = 350,000);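 active means every replicate reaching a set inhibition limit, whatever the replicate mean, cut at about 25% in these data; inconclusive means mean inhibition reaches that limit but some replicates miss it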
RAD54 branch: inhibitors of human RAD54 branch migration, primary screen, biochemical, fluorescence, single point; RAD54 Holliday junction branch migration, FAM/BHQ fluorescence; DNA repair and recombination protein RAD54-like (Homo sapiens), Q92698; actives 0.14% (n = 360,000); inhibition, % at 10.4 µM;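 active means mean normalized replicate activity at least 40 and at least half of replicates scoring 40 or more; inconclusive means only one of the two criteria met; inactive means mean below 40 and under half of replicates reaching 40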;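 further: inhibitors cause a drop in the FAM fluorescence signal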
Target sequence (Q92698 whole entry, looked up): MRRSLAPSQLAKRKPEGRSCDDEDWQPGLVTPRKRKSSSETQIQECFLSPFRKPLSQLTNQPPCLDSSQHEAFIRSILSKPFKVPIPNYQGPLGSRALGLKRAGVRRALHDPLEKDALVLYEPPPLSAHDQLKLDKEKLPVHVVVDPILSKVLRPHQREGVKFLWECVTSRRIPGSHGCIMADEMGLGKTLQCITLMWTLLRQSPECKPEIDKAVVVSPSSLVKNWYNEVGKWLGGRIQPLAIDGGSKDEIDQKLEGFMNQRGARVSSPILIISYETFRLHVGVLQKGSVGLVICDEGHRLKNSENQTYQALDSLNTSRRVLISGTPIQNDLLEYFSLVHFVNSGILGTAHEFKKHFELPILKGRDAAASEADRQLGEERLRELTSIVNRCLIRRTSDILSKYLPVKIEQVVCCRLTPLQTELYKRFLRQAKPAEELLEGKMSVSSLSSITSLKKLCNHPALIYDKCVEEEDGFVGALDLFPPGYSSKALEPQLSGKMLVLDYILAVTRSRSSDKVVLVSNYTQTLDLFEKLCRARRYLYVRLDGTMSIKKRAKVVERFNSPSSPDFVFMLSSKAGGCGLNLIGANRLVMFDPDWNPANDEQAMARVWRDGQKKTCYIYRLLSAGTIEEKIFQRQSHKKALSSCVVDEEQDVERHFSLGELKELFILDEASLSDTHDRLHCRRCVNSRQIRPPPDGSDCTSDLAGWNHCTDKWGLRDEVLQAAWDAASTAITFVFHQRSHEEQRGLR
dFosB act-2: activators of mouse delta FosB DNA binding, confirmation, biochemical, fluorescence polarization, TAMRA-CDK5 oligo, cherry-picked samples. shares compounds with dFosB act-1. purified delta FosB; normalised: neutral wells 0, positive control 100. activation, % at 24.9 µM. 2,400 tested, under 10 active. AID 588690, 2011;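 active means highest replicate activation at or above 34% and every replicate reaching that threshold; inconclusive means meets only one of the two criteria; inactive means meets neither criterion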;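 further: higher polarization means more probe DNA bound by delta FosB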
A number is an active result; i = inactive; ? = inconclusive; nt = no result given.

SMILES	S100A4 inh HTS	dFosB act-1	RAD52 inh	MLL AF4-AF9 inh	RAD54 branch	dFosB act-2
N=C(N)c1ccc(OCCCCCOc2ccc(C(=N)N)cc2)cc1	i	i	i	i	i	nt
O=C(Nc1ccc(Oc2ccccc2)cc1)c1ccc(Cn2c(=O)[nH]c3ccsc3c2=O)cc1	i	62	i	i	i	i
C=CC[C@@]1(C(=O)N2CCOCC2)N=C(c2ccc(OCCCO)cc2)O[C@@H]1c1ccccc1	i	nt	i	i	i	nt
Cc1ccc(S(=O)(=O)Nc2ccc3c(c2)C(=O)N([C@@H](C)CO)C[C@@H](C)[C@H](CN(C)Cc2ccc(C(=O)Nc4ccccc4N)cc2)O3)cc1	i	nt	i	i	nt	nt
CC(C)c1nnc(NC(=O)CCC(=O)NCc2ccccc2Cl)s1	i	i	i	i	i	nt
COc1ccc(NC(=O)N(C)C[C@H]2OCCCC[C@@H](C)Oc3ccc(NS(=O)(=O)c4ccc(Cl)cc4)cc3C(=O)N([C@@H](C)CO)C[C@H]2C)cc1	i	nt	i	i	i	nt
CCCC(=O)Nc1ccc2c(c1)C(=O)N(C)C[C@H](OC)[C@@H](C)CN(CCC(F)(F)F)[C@H](C)CO2	nt	nt	nt	nt	i	nt
CN(CC(=O)Nc1ccc(Cl)c(C(F)(F)F)c1)C(=O)/C=C/c1ccco1	nt	i	nt	nt	nt	nt
COc1cc2c(cc1NC(=O)Nc1ccccc1)oc1ccccc12	nt	19.2	nt	nt	i	i
CSc1nsc(SC)c1NC(=O)Nc1ccccc1C	i	33	i	i	nt	i
N#Cc1c(NC(=O)COC(=O)c2ccc(O)cc2O)sc2c1CCC2	i	39	i	i	i	i
O=[N+]([O-])c1ccc(Nc2nc(NC3CCCCC3)nc(N3CCCC3)n2)cc1	i	48	i	i	nt	i
C=CC(=O)Nc1cccc(CN2C(=O)N(c3cc(OC)cc(OC)c3)Cc3cnc(NCCCCN(CC)CC)nc32)c1	nt	36	nt	nt	i	?
O=C(/C=C/c1ccc([N+](=O)[O-])cc1)Oc1ccc(/C=N/NC(=O)c2ccncc2)cc1	i	26	i	i	i	i
Cc1nc2cc(N3CCCCC3)c(NC(=O)c3ccncc3)cc2c(=O)n1Cc1ccccc1	nt	24	nt	nt	i	i
COCC(=O)Nc1ccc2c(c1)[C@@H]1C[C@@H](CC(=O)NC3CCCCC3)O[C@@H](CO)[C@@H]1O2	i	nt	i	i	i	nt
CCCC(=O)Nc1ccc2c(c1)OC[C@@H](C)N(Cc1cccc(F)c1)C[C@@H](C)[C@H](OC)CN(C)C2=O	i	nt	i	i	i	nt
CO[C@@H]1CN(C)C(=O)c2cc(NS(C)(=O)=O)ccc2OC[C@@H](C)NC[C@@H]1C	i	nt	i	i	nt	nt
COc1ccc2cc(C)c3nnc(SCC(=O)Nc4nc(-c5ccccc5)cs4)n3c2c1	nt	41.1	nt	nt	i	i
C[C@@H]1CN([C@@H](C)CO)C(=O)c2cc(NC(=O)CCN3CCOCC3)ccc2O[C@@H]1CN(C)S(=O)(=O)c1cn(C)cn1	i	nt	i	i	i	nt
CCOc1ccc(/C=N/NC(=O)c2nnn(-c3nonc3N)c2COc2ccc(F)cc2)cc1	i	40	i	nt	nt	i
CCOc1cc2c3c(c1)C(C)=CC(C)(C)N3C(=O)C2=O	i	i	i	i	i	nt
Cc1ccc(S(=O)(=O)N2CCN(C(=O)C(Cc3ccccc3)NC(=O)c3ccccc3)CC2)cc1 (stereo unspecified)	i	23	i	i	i	i
C[C@H](CO)N1C[C@H](C)[C@@H](CN(C)Cc2ccc(C(F)(F)F)cc2)OCCCC[C@H](C)Oc2ccc(NC(=O)Nc3ccc(F)cc3)cc2C1=O	i	nt	i	i	i	nt
O=[N+]([O-])c1cc2c(cc1/C=N/Nc1nc(Nc3ccccc3)nc(N3CCCCC3)n1)OCO2	nt	38	nt	nt	i	i
SMILES	S100A4 inh HTS	dFosB act-1	RAD52 inh	MLL AF4-AF9 inh	RAD54 branch	dFosB act-2
Cc1sc2c(c1C)c(=O)n(-c1cccc(C(F)(F)F)c1)c(=O)n2CC(=O)NCc1ccco1	nt	57	nt	nt	i	i
CCOc1ccc(-n2cc(C(=O)Nc3cccc(Cl)c3)c3cc(OC)c(OC)cc3c2=O)cc1	nt	29	nt	nt	i	i
COc1ccc(C(=O)Nn2c(SCC(=O)N3CCC(C)CC3)nc3ccccc3c2=O)cc1	nt	29	nt	nt	i	i
CCOc1ccc(Oc2ccc(NC(=O)[C@@H](NC(N)=O)[C@@H](C)CC)cc2)cc1	i	30.7	i	i	i	i
CC(=O)NC(=S)Nc1ccc(NC(=O)COc2ccc(Cl)cc2Cl)cc1	nt	73	nt	nt	i	i
O=C(C1CCCC1)N1CC(=O)N2[C@H](CO)[C@H](c3ccc(C#Cc4cccc(F)c4)cc3)[C@@H]2C1	i	nt	i	i	nt	nt
COc1ccc2cc1Oc1ccc(cc1)C[C@H]1c3cc(c(OC)cc3CCN1C)Oc1c(OC)c(OC)cc3c1[C@H](C2)N(C)CC3	i	26	i	?	i	?
Nc1ccc(-c2nc3ccccc3[nH]2)cc1	i	i	i	i	i	nt
COc1ccc(-c2cc(NC=O)c3ncc(-c4cccc(C(C)=O)c4)n3c2)cc1	i	nt	i	i	i	nt
CCCCNS(=O)(=O)c1ccc(NC(=O)C2c3ccccc3Oc3ccccc32)cc1	i	44	i	i	i	i
Cc1cccc(NC(=O)CCc2nc3sc4c(c3c(=O)[nH]2)CCCC4)c1	i	20.2	i	i	nt	i
COc1ccc(NS(=O)(=O)c2cc(NC(=O)c3cc(=O)c4ccccc4o3)ccc2OC)cc1	i	48	i	i	nt	i
CCC(=O)N1CC(=O)N2[C@H](C1)[C@H](c1ccc(-c3cccc(C(=O)N(C)C)c3)cc1)[C@@H]2CO	i	nt	i	i	nt	nt
COc1ccc(/C=C2/SC(=O)N(CCC(=O)Nc3ccc(C)cc3)C2=O)cc1OC	i	nt	i	i	nt	nt
COC(=O)Nc1ccc(S(=O)(=O)NNC(=O)c2c(O)c3ccccc3n(C)c2=O)cc1	i	41	i	i	i	i
C[C@H](CO)N1C[C@H](C)[C@H](CN(C)CC2CC2)Oc2ccc(NS(C)(=O)=O)cc2CC1=O	i	nt	i	i	i	nt
COc1ccc(-n2c(=S)[nH]c3cc(C(=O)Nc4cc(C(N)=O)ccc4OC)ccc3c2=O)c(OC)c1	i	32	i	i	i	i
COc1ccc2cc1Oc1ccc(cc1)C[C@H]1c3c(cc4c(c3Oc3cc5c(cc3OC)CCN(C)[C@@H]5C2)OCO4)CCN1C	i	i	i	i	i	nt
O=C(C1CCC(CNc2nc(=S)[nH]c3ccccc23)CC1)N1CCN(c2ccc(F)cc2)CC1 (stereo unspecified)	i	37	i	i	nt	i
Cc1ccc(-n2c(SCC(=O)Nc3nccs3)nc3c(c2=O)SCC3)cc1	nt	38.2	nt	nt	i	i
C[C@H]1CCCCO[C@H](CN(C)Cc2ccc3c(c2)OCO3)[C@@H](C)CN([C@@H](C)CO)C(=O)c2cc(NC(=O)Cc3ccccc3)ccc2O1	nt	nt	nt	nt	i	nt
C[C@H]1CN([C@@H](C)CO)C(=O)c2cc(-c3cccnc3)cnc2O[C@H]1CN(C)C(=O)C1CC1	i	nt	i	i	i	nt
COc1cccc(C2CC(c3ccccc3)=NN2S(=O)(=O)c2ccc(C)cc2)c1OC (stereo unspecified)	i	39	i	i	nt	i

Compound activity: PubChem, Broad Institute
